# Experimental data taken from PMC7993281 (Clinical and Translational Science, 2020).
# How the values were obtained:
# [1] = system: globotriaosylceramide (Gb3) plasma concentration; experiment: MAD study pharmacodynamics: plasma Gb3; assay type: in vivo, human; details: after last dose
# [2] = MAD study tolerability/safety; assay type: in vivo, human
# Summary of the method: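 Healthy men and women aged 18–55 years, BMI 18–30 kg/m2, 8 active and 2 placebo per cohort. Oral 30–1,000 mg b.i.d. for 7 days with staggered dosing. Subjects were confined until 72 h after the last dose, with follow-up at 29–34 days. AEs, vital signs, ECG, physical examination and clinical laboratory tests were recorded and summarised descriptively.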
# [3] = system: non‐lysosomal glucosylceramidase (GBA2) vs glucosylceramide synthase (GCS); experiment: Relative inhibitory potency on GBA2 versus GCS; assay type: biochemical
# Multiple-ascending dose = assay type: in vivo, human; details: for Tmax: median (range); for CL renal: urine and plasma
# Summary of the method: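 Oral 30, 100, 300 or 1,000 mg b.i.d. for 7 days in healthy men and women, n = 8 active per dose. Plasma sampled for 12 h on Day 1, at trough on Days 2–6, and up to 72 h after the last dose. Urine collected predose Day 1 and 0–12 h on Day 7. Validated LC-MS/MS. Noncompartmental analysis gave AUCτ, accumulation index and CLR.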
# [4] = Cardiodynamic and exposure-response analysis of QT interval; assay type: in vivo, human
# [5] = system: glucosylceramide (GlcCer) plasma concentration; experiment: MAD study pharmacodynamics: plasma GlcCer; assay type: in vivo, human
# Summary of the method: (§1)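 Healthy men and women (1:1), 8 active and 2 placebo per cohort. Oral 30, 100, 300 or 1,000 mg b.i.d. for 7 days. Morning dose after a 10-hour fast, evening dose 2 hours after dinner. Plasma sampled on Days 1, 2, 4 and 7 and at 24, 48 and 72 h after the last dose. Validated LC-MS/MS. Percent change from Day 1 predose.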
# [6] = cited from earlier work
# Single-ascending dose = assay type: in vivo, human; details: for Tmax / half-life / CL renal: human, oral; for Tmax / half-life: plasma
# Summary of the method: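 Healthy men, single oral 10–2,000 mg after a 10-hour fast. The 300 mg cohort was repeated 30 min after a high-fat, high-calorie breakfast following at least 7 days washout. Plasma sampled up to 48 h; 300 mg urine collected at 0–12, 12–24 and 24–48 h. Validated LC-MS/MS with noncompartmental analysis. Fed/fasted GMR with 90% CI; Tmax compared by nonparametric median difference.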
# [7] = system: organic cation transporter 2; details: in vitro; ref Idorsia Pharmaceuticals Ltd, unpublished data; cited from earlier work
# [8] = system: lactosylceramide (LacCer) plasma concentration; experiment: MAD study pharmacodynamics: plasma LacCer; assay type: in vivo, human; details: 72 hours after the last dose
# Summary of the method: as §1
# [9] = MAD 300 mg b.i.d. for 7 days (n = 8)
# [10] = Day 7, 30 mg b.i.d., geometric mean (95% CI)
# [11] = Day 7, 100 mg b.i.d., geometric mean (95% CI)
# [12] = Day 7, 300 mg b.i.d., geometric mean (95% CI)
# [13] = Day 7, 1,000 mg b.i.d., geometric mean (95% CI)
# [14] = both, human, plasma, oral, 30 mg
# [15] = both, human, plasma, oral, 100 mg
# [16] = both, human, plasma, oral, 300 mg
# [17] = both, human, plasma, oral, 1000 mg b.i.d.
smiles,measurement,setting,value
"CCCCCN1C[C@H](O)[C@@H](O)[C@H](O)[C@@H]1CO [sinbaglustat, (2S,3R,4R,5S)‐2‐(hydroxymethyl)‐1‐pentylpiperidine‐3,4,5‐triol]",Gb3 mean percentage change from baseline after treatment stop,[1],remained stable for 3 days after treatment stop
same,Dizziness (subjects),[2]; MAD 30 mg b.i.d. (n = 8),4
same,Headache (subjects),[2]; MAD 30 mg b.i.d. (n = 8),2
same,Muscle twitching (subjects),[2]; MAD 30 mg b.i.d. (n = 8),1
same,Pain in extremity (subjects),[2]; MAD 30 mg b.i.d. (n = 8),1
same,Viral upper respiratory tract (subjects),[2]; MAD 30 mg b.i.d. (n = 8),1
same,Total number of AEs,[2]; MAD 30 mg b.i.d. for 7 days (n = 8),13
same,Dizziness (subjects),[2]; MAD 100 mg b.i.d. (n = 8),2
same,Fatigue (subjects),[2]; MAD 100 mg b.i.d. (n = 8),1
same,Total number of AEs,[2]; MAD 100 mg b.i.d. for 7 days (n = 8),8
same,Dizziness (subjects),[2]; MAD 300 mg b.i.d. (n = 8),1
same,Headache (subjects),[2]; MAD 300 mg b.i.d. (n = 8),2
same,Nausea (subjects),[2]; MAD 300 mg b.i.d. (n = 8),1
same,Rash (subjects),[2]; MAD 300 mg b.i.d. (n = 8),1
same,Number of subjects with at least 1 AE,[2]; [9],4
same,Total number of AEs,[2]; [9],8
same,Constipation (subjects),"[2]; MAD 1,000 mg b.i.d. (n = 8)",1
same,Decreased appetite (subjects),"[2]; MAD 1,000 mg b.i.d. (n = 8)",3
same,Diarrhea (subjects),"[2]; MAD 1,000 mg b.i.d. (n = 8)",2
same,Dizziness (subjects),"[2]; MAD 1,000 mg b.i.d. (n = 8)",3
same,Fatigue (subjects),"[2]; MAD 1,000 mg b.i.d. (n = 8)",2
same,Headache (subjects),"[2]; MAD 1,000 mg b.i.d. (n = 8)",4
same,Muscle twitching (subjects),"[2]; MAD 1,000 mg b.i.d. (n = 8)",1
same,Nausea (subjects),"[2]; MAD 1,000 mg b.i.d. (n = 8)",3
same,Palpitations (subjects),"[2]; MAD 1,000 mg b.i.d. (n = 8)",1
same,Vomiting (subjects),"[2]; MAD 1,000 mg b.i.d. (n = 8)",2
same,female subjects reporting headache (of 4),"[2]; MAD 1,000 mg b.i.d., female subjects",4
same,subjects reporting AEs (of 32 treated),"[2]; MAD, all doses",19
same,subjects reporting dizziness (of 32),"[2]; MAD, all doses",10
same,subjects reporting headache (of 32),"[2]; MAD, all doses",8
same,subjects reporting AEs,"[2]; MAD, all doses, 32 subjects",59%
same,total AEs reported,"[2]; MAD, all doses, 32 subjects",66
same,potency in inhibiting GBA2 relative to GCS,[3],50 fold
same,"AI, accumulation index",Multiple-ascending dose; [10],"1.085 (0.993, 1.185)"
same,"UPE, percentage of dose excreted unchanged in urine",Multiple-ascending dose; [10],"55.12 (52.08, 58.34) %"
same,"AI, accumulation index",Multiple-ascending dose; [11],"1.037 (0.930, 1.156)"
same,"UPE, percentage of dose excreted unchanged in urine",Multiple-ascending dose; [11],"53.55 (44.68, 64.19) %"
same,"AI, accumulation index",Multiple-ascending dose; [12],"1.101 (1.012, 1.198)"
same,"UPE, percentage of dose excreted unchanged in urine",Multiple-ascending dose; [12],"48.35 (40.84, 57.24) %"
same,"AI, accumulation index",Multiple-ascending dose; [13],"1.001 (0.942, 1.064)"
same,"UPE, percentage of dose excreted unchanged in urine",Multiple-ascending dose; [13],"45.54 (41.54, 49.92) %"
same,increased exposure (Cmax and AUCτ) in female compared to male subjects,"Multiple-ascending dose; all dose groups combined, steady‐state",around 30%
same,time to steady‐state concentrations,Multiple-ascending dose; b.i.d. dosing,≤ 2 days
same,accumulation after multiple doses,Multiple-ascending dose; b.i.d. for 7 days,did not accumulate
same,AUC,Multiple-ascending dose; [14],1310 ng·h/mL
same,AUC(0-t),Multiple-ascending dose; [14],1200 ng·h/mL
same,Cmax,"Multiple-ascending dose; both, human, plasma, oral, 30 mg, Cmax, Day 7, 30 mg b.i.d., geometric mean (95% CI)",413 ng/mL
same,Tmax,"Multiple-ascending dose; both, human, plasma, oral, 30 mg, Day 1, 30 mg b.i.d.",0.9 h
same,Tmax,"Multiple-ascending dose; both, human, plasma, oral, 30 mg, Day 7, 30 mg b.i.d.",0.9 h
same,AUC,Multiple-ascending dose; [15],4650 ng·h/mL
same,AUC(0-t),Multiple-ascending dose; [15],4480 ng·h/mL
same,Cmax,"Multiple-ascending dose; both, human, plasma, oral, 100 mg, Cmax, Day 1, 100 mg b.i.d., geometric mean (95% CI)",1340 ng/mL
same,Cmax,"Multiple-ascending dose; both, human, plasma, oral, 100 mg, Cmax, Day 7, 100 mg b.i.d., geometric mean (95% CI)",1270 ng/mL
same,Tmax,"Multiple-ascending dose; both, human, plasma, oral, 100 mg, Day 1, 100 mg b.i.d.",0.9 h
same,Tmax,"Multiple-ascending dose; both, human, plasma, oral, 100 mg, Day 7, 100 mg b.i.d.",1.3 h
same,AUC,Multiple-ascending dose; [16],16800 ng·h/mL
same,AUC(0-t),Multiple-ascending dose; [16],15200 ng·h/mL
same,Cmax,"Multiple-ascending dose; both, human, plasma, oral, 300 mg, Cmax, Day 1, 300 mg b.i.d., geometric mean (95% CI)",3760 ng/mL
same,Cmax,"Multiple-ascending dose; both, human, plasma, oral, 300 mg, Cmax, Day 7, 300 mg b.i.d., geometric mean (95% CI)",3990 ng/mL
same,Tmax,"Multiple-ascending dose; both, human, plasma, oral, 300 mg, Day 1, 300 mg b.i.d.",1.4 h
same,Tmax,"Multiple-ascending dose; both, human, plasma, oral, 300 mg, Day 7, 300 mg b.i.d.",0.9 h
same,AUC,Multiple-ascending dose; [17],51200 ng·h/mL
same,AUC(0-t),Multiple-ascending dose; [17],51200 ng·h/mL
same,half-life,Multiple-ascending dose; [17],14.7 h
same,Cmax,"Multiple-ascending dose; both, human, plasma, oral, 1000 mg b.i.d., Cmax, Day 1, 1,000 mg b.i.d., geometric mean (95% CI)",10600 ng/mL
same,Cmax,"Multiple-ascending dose; both, human, plasma, oral, 1000 mg b.i.d., Cmax, Day 7, 1,000 mg b.i.d., geometric mean (95% CI)",10400 ng/mL
same,Tmax,"Multiple-ascending dose; both, human, plasma, oral, 1000 mg b.i.d., Day 1, 1,000 mg b.i.d.",1.45 h
same,Tmax,"Multiple-ascending dose; both, human, plasma, oral, 1000 mg b.i.d., Day 7, 1,000 mg b.i.d.",2 h
same,CL renal,"Multiple-ascending dose; both, human, oral, 30 mg",211 mL/min
same,CL renal,"Multiple-ascending dose; both, human, oral, 100 mg",192 mL/min
same,CL renal,"Multiple-ascending dose; both, human, oral, 300 mg",144 mL/min
same,CL renal,"Multiple-ascending dose; both, human, oral, 1000 mg b.i.d.",148 mL/min
same,dose excreted unchanged in urine,"Multiple-ascending dose; doses ranging from 30 to 1,000 mg b.i.d.",~ 50%
same,Cmax,"Multiple-ascending dose; female, human, plasma, oral, 1000 mg b.i.d., geometric mean Cmax in women, female subjects, 1,000 mg b.i.d. cohort, day 7",12000 ng/mL
same,"effect on QTcF, HR, PR, and QRS intervals",[4]; change‐from‐baseline and placebo‐adjusted change‐from‐baseline,no clinically relevant effect
same,slope of concentration–ΔΔQTcF relationship,"[4]; linear mixed‐effects model, 90% CI −0.00008 to 0.00056, statistically nonsignificant",0.0002 ms per ng/mL
same,treatment effect‐specific intercept,"[4]; linear mixed‐effects model, nonstatistically significant",-2.7 ms
same,GlcCer during the treatment period,[5]; 30 mg b.i.d.,remained at baseline
same,GlcCer increase from baseline concentration,"[5]; 30 mg b.i.d., 72 hours after the last dose",32%
same,GlcCer percentage change from baseline,"[5]; 100 mg b.i.d., 48 hours after the last dose",–7%
same,GlcCer percentage change from baseline,"[5]; 300 mg b.i.d., 72 hours after the last dose",–1%
same,GlcCer percentage change from baseline,"[5]; 1,000 mg b.i.d., 72 hours after the last dose",–19%
same,reduction in GlcCer,"[5]; highest tested dose (1,000 mg b.i.d.), repeated treatment",72%
same,blood‐brain barrier crossing,[6],crosses the blood‐brain barrier
same,fraction of dose excreted unchanged in urine,Single-ascending dose; 300 mg single dose,About half
same,"median difference in Tmax, fed vs fasted","Single-ascending dose; 300 mg single dose, high‐fat, high‐calorie meal, 90% CI 0.50–1.70",1 h
same,Tmax,"Single-ascending dose; 100 mg, single dose 100 mg, fasted, median (range)",1.4 h
same,Tmax,"Single-ascending dose; 300 mg, single dose 300 mg fasted, median (range)",0.9 h
same,Tmax,"Single-ascending dose; 300 mg, single dose 300 mg fed, median (range)",2.25 h
same,half-life,Single-ascending dose; 1000 mg,11.6 h
same,Tmax,"Single-ascending dose; 1000 mg, single dose 1,000 mg, fasted, median (range)",1.5 h
same,Tmax,"Single-ascending dose; 2000 mg, single dose 2,000 mg, fasted, median (range)",2 h
same,CL renal,"Single-ascending dose; urine and plasma, 300 mg",225 mL/min
same,CL renal,"Single-ascending dose; male, plasma and urine, 300 mg",225 mL/min
same,half-life,Single-ascending dose; male,~12 h
same,Tmax,"Single-ascending dose; male, across single doses 10 to 2,000 mg",0.9 to 2 h
same,duration of distribution phase,Single-ascending dose; single dose,~ 24 hours
same,"UPE, percentage of dose excreted unchanged in urine","Single-ascending dose; single dose 300 mg fasted, geometric mean (95% CI)","48.74 (43.53, 54.59) %"
same,organic cation transporter 2 interaction,[7],a substrate and an inhibitor
same,LacCer percentage change from baseline,[8]; 30 mg b.i.d.,–8%
same,LacCer percentage change from baseline,"[8]; 1,000 mg b.i.d.",–33%
